Results reported in ChEMBL document CHEMBL1949557, “Discovery of INCB3284, a Potent, Selective, and Orally Bioavailable hCCR2 Antagonist” (ACS Med Chem Lett, 2011).

Key:
[1] = target: T1, C-C chemokine receptor type 2 (Homo sapiens, UniProt P41597); assay: Displacement of [125I]MCP1 from CCR2 in human PBMC at 1 uM after 30 mins by gamma counter
Target sequence in this assay (P41597 whole entry, looked up): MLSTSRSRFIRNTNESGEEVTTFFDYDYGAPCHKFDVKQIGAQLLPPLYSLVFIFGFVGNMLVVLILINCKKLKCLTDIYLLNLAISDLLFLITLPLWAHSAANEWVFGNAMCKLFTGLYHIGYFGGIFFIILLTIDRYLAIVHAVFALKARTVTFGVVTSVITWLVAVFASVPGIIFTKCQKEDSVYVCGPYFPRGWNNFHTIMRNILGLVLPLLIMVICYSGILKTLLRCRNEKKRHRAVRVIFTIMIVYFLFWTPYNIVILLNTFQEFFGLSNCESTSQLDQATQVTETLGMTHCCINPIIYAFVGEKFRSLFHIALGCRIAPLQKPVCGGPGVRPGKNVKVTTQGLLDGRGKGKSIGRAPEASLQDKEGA

[2] = target: T1, C-C chemokine receptor type 2; assay: Displacement of [125I]MCP1 from CCR2 in human PBMC after 30 mins by gamma counter
Target sequence in this assay (P41597 whole entry): as the sequence (P41597 whole entry, looked up) above

Mus musculus = assay: Dose normalized AUC in mouse at 10 mg/kg, po; assay type: ADME, organism-based; design: dose 10 mg/kg, route oral; conditions: in vivo
Outline: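 Mouse oral PK screen by cassette dosing at 10 mg/kg, three animals per cassette. AUC is dose-normalized.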

[3] = target: C-C chemokine receptor type 2 (Mus musculus, UniProt P51683); assay: Displacement of [125I]MCP1 from mouse CCR2 after 30 mins by gamma counter
C-C chemokine receptor type 2 (Mus musculus, UniProt P51683), sequence (P51683 whole entry): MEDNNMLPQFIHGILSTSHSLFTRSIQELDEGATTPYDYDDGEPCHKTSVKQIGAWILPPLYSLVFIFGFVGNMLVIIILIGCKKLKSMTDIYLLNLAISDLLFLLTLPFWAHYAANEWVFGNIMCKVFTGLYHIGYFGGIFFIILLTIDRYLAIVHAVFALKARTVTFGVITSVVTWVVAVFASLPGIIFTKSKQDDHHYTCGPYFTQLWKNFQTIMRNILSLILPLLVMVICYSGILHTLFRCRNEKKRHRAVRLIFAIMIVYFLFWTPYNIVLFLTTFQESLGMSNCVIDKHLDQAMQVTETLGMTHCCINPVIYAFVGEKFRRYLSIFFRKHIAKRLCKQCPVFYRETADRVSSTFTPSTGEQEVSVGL

Compound | inhibition [1] [%] | IC50 [2] [nM] | AUC/dose (Mus musculus) [nM·h] | IC50 [3] [nM]
O=C(CNC(=O)c1cccc(C(F)(F)F)c1)N[C@@H]1CCN([C@H]2CC[C@](O)(c3ccncn3)CC2)C1 | < 50 | – | – | –
O=C(CNC(=O)c1cccc(C(F)(F)F)c1)N[C@@H]1CCN([C@H]2CC[C@@](O)(c3cnccn3)CC2)C1 | – | 10.9 | 1550 | –
O=C(CNC(=O)c1cccc(C(F)(F)F)c1)N[C@@H]1CCN([C@H]2CC[C@](O)(c3ccnnc3)CC2)C1 | < 50 | – | – | –
O=C(CNC(=O)c1cccc(C(F)(F)F)c1)N[C@@H]1CCN([C@H]2CC[C@@](O)(c3ccncn3)CC2)C1 | – | 7.8 | 930 | –
O=C(CNC(=O)c1cccc(C(F)(F)F)c1)N[C@@H]1CCN([C@H]2CC[C@](O)(c3cccnn3)CC2)C1 | < 50 | – | – | –
O=C(CNC(=O)c1cccc(C(F)(F)F)c1)N[C@@H]1CCN([C@H]2CC[C@](O)(c3cccnc3)CC2)C1 | < 50 | – | – | –
O=C(CNC(=O)c1cccc(C(F)(F)F)c1)N[C@@H]1CCN([C@H]2CC[C@@](O)(c3cccnn3)CC2)C1 | – | 7.3 | 155 | –
O=C(CNC(=O)c1cccc(C(F)(F)F)c1)N[C@@H]1CCN([C@H]2CC[C@@](O)(c3ncccn3)CC2)C1 | – | 10.3 | 1442 | –
Cc1ccc([C@]2(O)CC[C@H](N3CC[C@@H](NC(=O)CNC(=O)c4cccc(C(F)(F)F)c4)C3)CC2)cc1 | – | 1 | – | 18
O=C(CNC(=O)c1cccc(C(F)(F)F)c1)N[C@@H]1CCN([C@H]2CC[C@@](O)(c3cccnc3)CC2)C1 | – | 2.6 | 50 | –
O=C(CNC(=O)c1cccc(C(F)(F)F)c1)N[C@@H]1CCN([C@H]2CC[C@](O)(c3cncnc3)CC2)C1 | < 50 | – | – | –
O=C(CNC(=O)c1cccc(C(F)(F)F)c1)N[C@@H]1CCN([C@H]2CC[C@](O)(c3ccccn3)CC2)C1 | < 50 | – | – | –
O=C(CNC(=O)c1cccc(C(F)(F)F)c1)N[C@@H]1CCN([C@H]2CC[C@@](O)(c3ccncc3)CC2)C1 | – | 4.3 | 100 | –
Cc1ccc([C@]2(O)CC[C@H](N3CC[C@@H](NC(=O)CNC(=O)c4cccc(C(F)(F)F)c4)C3)CC2)cn1 | – | 2.4 | 127 | –
COc1ccc([C@]2(O)CC[C@@H](N3CC[C@@H](NC(=O)CNC(=O)c4cccc(C(F)(F)F)c4)C3)CC2)cn1 | < 50 | – | – | –
CCOc1ccc([C@]2(O)CC[C@@H](N3CC[C@@H](NC(=O)CNC(=O)c4cccc(C(F)(F)F)c4)C3)CC2)cn1 | < 50 | – | – | –
Cc1ccc([C@]2(O)CC[C@@H](N3CC[C@@H](NC(=O)CNC(=O)c4cccc(C(F)(F)F)c4)C3)CC2)cn1 | < 50 | – | – | –
O=C(CNC(=O)c1cccc(C(F)(F)F)c1)N[C@@H]1CCN([C@H]2CC[C@@](O)(c3ccccn3)CC2)C1 | – | 3.2 | 2812 | –
Cc1ccc([C@]2(O)CC[C@H](N3CC[C@H](NC(=O)CNC(=O)c4cccc(C(F)(F)F)c4)C3)CC2)cc1 | – | > 1000 | – | –
O=C(CNC(=O)c1cccc(C(F)(F)F)c1)N[C@@H]1CCN([C@H]2CC[C@](O)(c3ccncc3)CC2)C1 (mixture of isomers) | < 50 | – | – | –
O=C(CNC(=O)c1cccc(C(F)(F)F)c1)N[C@@H]1CCN([C@H]2CC[C@@](O)(c3cncnc3)CC2)C1 | – | 14 | – | –
O=C(CNC(=O)c1cccc(C(F)(F)F)c1)N[C@@H]1CCN([C@H]2CC[C@](O)(c3ncccn3)CC2)C1 | < 50 | – | – | –
O=C(CNC(=O)c1cccc(C(F)(F)F)c1)N[C@@H]1CCN([C@H]2CC[C@](O)(c3cnccn3)CC2)C1 | < 50 | – | – | –
O=C(CNC(=O)c1cccc(C(F)(F)F)c1)N[C@@H]1CCN([C@H]2CC[C@@](O)(c3ccnnc3)CC2)C1 | – | 4.9 | 80 | –
CCOc1ccc([C@]2(O)CC[C@H](N3CC[C@@H](NC(=O)CNC(=O)c4cccc(C(F)(F)F)c4)C3)CC2)cn1 | – | 3.2 | 287 | –
